Results reported in ChEMBL document CHEMBL2086248, “Synthesis of some novel 1-(2-naphthyl)-2-(imidazol-1-yl)ethanone oxime ester derivatives and evaluation of their anticonvulsant activity” (Eur J Med Chem, 2012).
Calls of active or inactive are those of the source.

What was measured:
Mus musculus [1] = test: Anticonvulsant activity in mouse assessed as protection against subcutaneous pentylenetetrazole-induced seizures at 30 mg/kg, ip after 0.5 hrs; assay type: functional, organism-based; design: dose 30 mg/kg
Procedure, shortened: (§1)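 Swiss albino mice (20-24 g) were dosed ip with a suspension in 30% aqueous PEG 400 and challenged 0.5 h or 4 h later. Protection meant no threshold seizure (clonic spasms lasting at least 5 s). Scored as number protected/number tested, one mouse per dose and time.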

Mus musculus [2] = test: Neurotoxicity in mouse assessed as motor impairment at 100 mg/kg, ip after 4 hrs by rotarod test; assay type: toxicity, organism-based; design: dose 100 mg/kg, route intraperitoneal; conditions: in vivo
Procedure, shortened: (§2)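 Swiss albino mice (20-24 g) were dosed ip with a suspension in 30% aqueous PEG 400 and tested 0.5 h or 4 h later. They were placed on a knurled wooden rod 1 inch in diameter, rotating at 6 rpm. Toxicity meant failure to stay on the rod for at least 1 min in each of three trials. Scored as number toxic/number tested (4 mice at 0.5 h, 2 at 4 h).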

Mus musculus [3] = test: Neurotoxicity in mouse assessed as motor impairment at 30 mg/kg, ip after 4 hrs by rotarod test; assay type: toxicity, organism-based; design: dose 30 mg/kg, route intraperitoneal; conditions: in vivo; procedure, shortened: as §2
Mus musculus [4] = test: Anticonvulsant activity in mouse assessed as protection against maximal electroshock-induced seizures at 300 mg/kg, ip after 4 hrs; assay type: functional, organism-based; design: dose 300 mg/kg
Procedure, shortened: (§3)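 Swiss albino mice (20-24 g) received an ip suspension in 30% aqueous PEG 400 and were tested 0.5 h and 4 h after dosing. Shock was delivered through corneal electrodes from a constant current unit, with 0.9% saline dropped into the eyes first. Protection meant abolition of the hind limb tonic extension. Scored as number protected/number tested, one mouse per dose and time.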

Mus musculus [5] = test: Anticonvulsant activity in mouse assessed as protection against subcutaneous pentylenetetrazole-induced seizures at 30 mg/kg, ip after 4 hrs; assay type: functional, organism-based; design: dose 30 mg/kg; procedure, shortened: as §1
Mus musculus [6] = test: Anticonvulsant activity in mouse assessed as protection against maximal electroshock-induced seizures at 30 mg/kg, ip after 0.5 hrs; assay type: functional, organism-based; design: dose 30 mg/kg; procedure, shortened: as §3
Mus musculus [7] = test: Anticonvulsant activity in mouse assessed as protection against maximal electroshock-induced seizures at 100 mg/kg, ip after 0.5 hrs; assay type: functional, organism-based; design: dose 100 mg/kg; procedure, shortened: as §3
Mus musculus [8] = test: Anticonvulsant activity in mouse assessed as protection against subcutaneous pentylenetetrazole-induced seizures at 100 mg/kg, ip after 0.5 hrs; assay type: functional, organism-based; design: dose 100 mg/kg; procedure, shortened: as §1
Mus musculus [9] = test: Neurotoxicity in mouse assessed as motor impairment at 30 mg/kg, ip after 0.5 hrs by rotarod test; assay type: toxicity, organism-based; design: dose 30 mg/kg, route intraperitoneal; conditions: in vivo; procedure, shortened: as §2
Mus musculus [10] = test: Anticonvulsant activity in mouse assessed as protection against maximal electroshock-induced seizures at 100 mg/kg, ip after 4 hrs; assay type: functional, organism-based; design: dose 100 mg/kg; procedure, shortened: as §3
Mus musculus [11] = test: Anticonvulsant activity in mouse assessed as protection against maximal electroshock-induced seizures at 300 mg/kg, ip after 0.5 hrs; assay type: functional, organism-based; design: dose 300 mg/kg; procedure, shortened: as §3
Mus musculus [12] = test: Neurotoxicity in mouse assessed as mortality at 300 mg/kg, ip after 0.5 hrs by rotarod test; assay type: toxicity, organism-based; design: dose 300 mg/kg, route intraperitoneal; conditions: in vivo
Mus musculus [13] = test: Neurotoxicity in mouse assessed as mortality at 300 mg/kg, ip after 4 hrs by rotarod test; assay type: toxicity, organism-based; design: dose 300 mg/kg, route intraperitoneal; conditions: in vivo
Mus musculus [14] = test: Neurotoxicity in mouse assessed as motor impairment at 100 mg/kg, ip after 0.5 hrs by rotarod test; assay type: toxicity, organism-based; design: dose 100 mg/kg, route intraperitoneal; conditions: in vivo; procedure, shortened: as §2
Mus musculus [15] = test: Anticonvulsant activity in mouse assessed as protection against subcutaneous pentylenetetrazole-induced seizures at 300 mg/kg, ip after 0.5 hrs; assay type: functional, organism-based; design: dose 300 mg/kg; procedure, shortened: as §1
Mus musculus [16] = test: Anticonvulsant activity in mouse assessed as protection against maximal electroshock-induced seizures at 30 mg/kg, ip after 4 hrs; assay type: functional, organism-based; design: dose 30 mg/kg; procedure, shortened: as §3
Mus musculus [17] = test: Anticonvulsant activity in mouse assessed as protection against subcutaneous pentylenetetrazole-induced seizures at 100 mg/kg, ip after 4 hrs; assay type: functional, organism-based; design: dose 100 mg/kg; procedure, shortened: as §1
Mus musculus [18] = test: Neurotoxicity in mouse assessed as motor impairment at 300 mg/kg, ip after 0.5 hrs by rotarod test; assay type: toxicity, organism-based; design: dose 300 mg/kg, route intraperitoneal; conditions: in vivo; procedure, shortened: as §2
Mus musculus [19] = test: Anticonvulsant activity in mouse assessed as protection against subcutaneous pentylenetetrazole-induced seizures at 300 mg/kg, ip after 4 hrs; assay type: functional, organism-based; design: dose 300 mg/kg; procedure, shortened: as §1
Mus musculus [20] = test: Neurotoxicity in mouse assessed as motor impairment at 300 mg/kg, ip after 4 hrs by rotarod test; assay type: toxicity, organism-based; design: dose 300 mg/kg, route intraperitoneal; conditions: in vivo; procedure, shortened: as §2

SMILES | Activity (Mus musculus [1]) | Activity (Mus musculus [2]) | Activity (Mus musculus [3]) | Activity (Mus musculus [4]) | Activity (Mus musculus [5]) | Activity (Mus musculus [6]) | Activity (Mus musculus [7]) | Activity (Mus musculus [8]) | Activity (Mus musculus [9]) | Activity (Mus musculus [10]) | Activity (Mus musculus [11]) | Activity (Mus musculus [12]) | Activity (Mus musculus [13]) | Activity (Mus musculus [14]) | Activity (Mus musculus [15]) | Activity (Mus musculus [16]) | Activity (Mus musculus [17]) | Activity (Mus musculus [18]) | Activity (Mus musculus [19]) | Activity (Mus musculus [20])
O=C(CCC(=O)c1ccccc1)O/N=C(\Cn1ccnc1)c1ccc2ccccc2c1 | inactive | Non-toxic | Non-toxic | inactive | inactive | Active | Active | inactive | Non-toxic | Active | inactive | Toxic | Toxic | Non-toxic | inactive | Active | inactive | – | – | –
NC(=O)N1c2ccccc2C=Cc2ccccc21 [CARBAMAZEPINE] | inactive | Non-toxic | Non-toxic | Active | inactive | Active | Active | inactive | Non-toxic | Active | Active | – | – | Non-toxic | Active | inactive | Active | Toxic | Active | Non-toxic
